In ChEMBL document CHEMBL3813688, “Synthesis, antitumor activity and mechanism of action of novel 1,3-thiazole derivatives containing hydrazide-hydrazone and carboxamide moiety” (Bioorg Med Chem Lett, 2016):
In brackets after ≈: the same amount, converted by molar mass.

What was measured:
[1] = test system: HepG2; experiment: Cell cycle arrest in human HepG2 cells assessed as accumulation at sub-G1 phase at 0.55 ug/ml after 48 hrs by propidium iodide staining based flow cytometry relative to control; type: functional
[2] = test system: HepG2; experiment: Induction of apoptosis in human HepG2 cells assessed as viable cells at 0.55 ug/ml after 24 to 48 hrs by Annexin V-FITC/propidium iodide staining based flow cytometry (reference value: 95.6 %); type: functional; settings: read-out: Activity
[3] = test system: HepG2; experiment: Induction of apoptosis in human HepG2 cells assessed as late apoptotic cells at 0.55 ug/ml after 24 to 48 hrs by Annexin V-FITC/propidium iodide staining based flow cytometry (reference value: 0.1 %); type: functional
[4] = test system: HepG2; experiment: Cell cycle arrest in human HepG2 cells assessed as accumulation at S phase at 0.55 ug/ml after 48 hrs by propidium iodide staining based flow cytometry (reference value: 35.42 %); type: functional
[5] = test system: HepG2; experiment: Induction of apoptosis in human HepG2 cells assessed as viable cells at 1.1 ug/ml after 24 to 48 hrs by Annexin V-FITC/propidium iodide staining based flow cytometry (reference value: 95.6 %); type: functional; settings: read-out: Activity
[6] = test system: HepG2; experiment: Cell cycle arrest in human HepG2 cells assessed as accumulation at S phase after 48 hrs by propidium iodide staining based flow cytometry; type: functional
[7] = test system: HepG2; experiment: Cell cycle arrest in human HepG2 cells assessed as accumulation at G1 phase at 1.1 ug/ml after 48 hrs by propidium iodide staining based flow cytometry (reference value: 57.68 %); type: functional
[8] = test system: HepG2; experiment: Cytotoxicity against human HepG2 cells assessed as cell growth inhibition at 20 ug/ml after 72 hrs by MTT assay; type: functional; settings: HepG2, 72 h, read-out: GI
[9] = test system: MCF7; experiment: Cytotoxicity against human MCF7 cells assessed as cell growth inhibition after 72 hrs by MTT assay; type: functional, cell-based; settings: MCF7, 72 h
Procedure, shortened: (§1)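 MTT growth assay in human cancer lines (MCF-7, HepG2, BGC-823, HeLa, A549), 72 h after treatment; 5-fluorouracil as reference. IC50 (μg/mL) taken as concentration giving 50% growth inhibition versus untreated control.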

[10] = test system: HeLa; experiment: Cytotoxicity against human HeLa cells assessed as cell growth inhibition after 72 hrs by MTT assay; type: functional, cell-based; procedure, shortened: as §1
[11] = Cytotoxicity against human HL7702 cells assessed as cell growth inhibition after 72 hrs by MTT assay; type: cell-based; settings: L02, 72 h
[12] = test system: HepG2; experiment: Induction of apoptosis in human HepG2 cells assessed as early apoptotic cells at 0.55 ug/ml after 24 to 48 hrs by Annexin V-FITC/propidium iodide staining based flow cytometry (reference value: 2.5 %); type: functional
[13] = test system: HepG2; experiment: Cell cycle arrest in human HepG2 cells assessed as accumulation at S phase at 1.1 ug/ml after 48 hrs by propidium iodide staining based flow cytometry (reference value: 35.42 %); type: functional
[14] = test system: HepG2; experiment: Cytotoxicity against human HepG2 cells assessed as cell growth inhibition after 72 hrs by MTT assay; type: functional, cell-based; settings: HepG2, 72 h; procedure, shortened: as §1
[15] = Cytotoxicity against human BCG823 cells assessed as cell growth inhibition after 72 hrs by MTT assay; type: functional, cell-based; settings: BCG823, 72 h; procedure, shortened: as §1
[16] = test system: HepG2; experiment: Induction of apoptosis in human HepG2 cells assessed as necrotic cells at 1.1 ug/ml after 24 to 48 hrs by Annexin V-FITC/propidium iodide staining based flow cytometry (reference value: 1.8 %); type: functional
[17] = test system: HepG2; experiment: Induction of apoptosis in human HepG2 cells assessed as early apoptotic cells at 1.1 ug/ml after 24 to 48 hrs by Annexin V-FITC/propidium iodide staining based flow cytometry (reference value: 2.5 %); type: functional
[18] = test system: HepG2; experiment: Induction of apoptosis in human HepG2 cells assessed as necrotic cells at 0.55 ug/ml after 24 to 48 hrs by Annexin V-FITC/propidium iodide staining based flow cytometry (reference value: 1.8 %); type: functional
[19] = test system: HepG2; experiment: Cell cycle arrest in human HepG2 cells assessed as accumulation at G1 phase at 0.55 ug/ml after 48 hrs by propidium iodide staining based flow cytometry (reference value: 57.68 %); type: functional
[20] = test system: HepG2; experiment: Cell cycle arrest in human HepG2 cells assessed as accumulation at G2 phase at 0.55 ug/ml after 48 hrs by propidium iodide staining based flow cytometry (reference value: 6.89 %); type: functional
[21] = test system: A549; experiment: Cytotoxicity against human A549 cells assessed as cell growth inhibition after 72 hrs by MTT assay; type: functional, cell-based; settings: A549, 72 h; procedure, shortened: as §1
[22] = test system: HepG2; experiment: Cell cycle arrest in human HepG2 cells assessed as accumulation at sub-G1 phase at 1.1 ug/ml after 48 hrs by propidium iodide staining based flow cytometry relative to control; type: functional
[23] = test system: HepG2; experiment: Cell cycle arrest in human HepG2 cells assessed as accumulation at G2 phase at 1.1 ug/ml after 48 hrs by propidium iodide staining based flow cytometry (reference value: 6.89 %); type: functional
[24] = test system: HepG2; experiment: Induction of apoptosis in human HepG2 cells assessed as late apoptotic cells at 1.1 ug/ml after 24 to 48 hrs by Annexin V-FITC/propidium iodide staining based flow cytometry (reference value: 0.1 %); type: functional
[25] = test system: HepG2; experiment: Induction of apoptosis in human HepG2 cells assessed as viable cells at 3.64 ug/ml after 24 to 48 hrs by Annexin V-FITC/propidium iodide staining based flow cytometry (reference value: 95.6 %); type: functional; settings: read-out: Activity
[26] = test system: HepG2; experiment: Induction of apoptosis in human HepG2 cells assessed as necrotic cells at 1.82 ug/ml after 24 to 48 hrs by Annexin V-FITC/propidium iodide staining based flow cytometry (reference value: 1.8 %); type: functional
[27] = test system: HepG2; experiment: Induction of apoptosis in human HepG2 cells assessed as late apoptotic cells at 1.82 ug/ml after 24 to 48 hrs by Annexin V-FITC/propidium iodide staining based flow cytometry (reference value: 0.1 %); type: functional
[28] = test system: HepG2; experiment: Induction of apoptosis in human HepG2 cells assessed as viable cells at 1.82 ug/ml after 24 to 48 hrs by Annexin V-FITC/propidium iodide staining based flow cytometry (reference value: 95.6 %); type: functional; settings: read-out: Activity
[29] = test system: HepG2; experiment: Induction of apoptosis in human HepG2 cells assessed as early apoptotic cells at 1.82 ug/ml after 24 to 48 hrs by Annexin V-FITC/propidium iodide staining based flow cytometry (reference value: 2.5 %); type: functional
[30] = test system: HepG2; experiment: Induction of apoptosis in human HepG2 cells assessed as necrotic cells at 3.64 ug/ml after 24 to 48 hrs by Annexin V-FITC/propidium iodide staining based flow cytometry (reference value: 1.8 %); type: functional
[31] = test system: HepG2; experiment: Induction of apoptosis in human HepG2 cells assessed as late apoptotic cells at 3.64 ug/ml after 24 to 48 hrs by Annexin V-FITC/propidium iodide staining based flow cytometry (reference value: 0.1 %); type: functional
[32] = test system: HepG2; experiment: Induction of apoptosis in human HepG2 cells assessed as early apoptotic cells at 3.64 ug/ml after 24 to 48 hrs by Annexin V-FITC/propidium iodide staining based flow cytometry (reference value: 2.5 %); type: functional

Cc1nc(N(C)C(=O)NC(=O)c2c(F)cccc2F)sc1C(=O)N/N=C/c1ccccc1C(F)(F)F
Activity [1]: 34.5% | viability at 0.55 µg/mL [2]: 91.2% | Activity [3]: 0.4% | Activity [4]: 56.87% | viability at 1.1 µg/mL [5]: 80.9% | Activity [6]: Dose-dependent effect | Activity [7]: 11.83% | inhibition of growth at 20 µg/mL [8]: 90% | IC50 [9]: 7.34 µg/mL (≈ 14 µM) | IC50 [10]: 6.51 µg/mL (≈ 12.4 µM) | IC50 [11]: 9.43 µg/mL (≈ 17.9 µM) | Activity [12]: 7% | Activity [13]: 88.17% | IC50 [14]: 1.11 µg/mL (≈ 2.11 µM) | IC50 [15]: 7.88 µg/mL (≈ 15 µM) | Activity [16]: 2.3% | Activity [17]: 16.5% | Activity [18]: 1.4% | Activity [19]: 41.02% | Activity [20]: 2.11% | IC50 [21]: 5.43 µg/mL (≈ 10.3 µM) | Activity [22]: 66.72% | Activity [23]: 0% | Activity [24]: 0.3%

CN(C(=O)NC(=O)c1ccc(F)c(F)c1)c1nc(C(F)(F)F)c(C(=O)N/N=C/c2ccc(C(F)(F)F)cc2)s1
IC50 [9]: 5.93 µg/mL (≈ 10.2 µM) | IC50 [10]: 5.1 µg/mL (≈ 8.8 µM) | IC50 [11]: 13.2 µg/mL (≈ 22.9 µM) | IC50 [14]: 6.26 µg/mL (≈ 10.8 µM) | IC50 [15]: 3.85 µg/mL (≈ 6.64 µM) | IC50 [21]: 6.07 µg/mL (≈ 10.5 µM)

CN(C(=O)NC(=O)c1ccc(F)c(F)c1)c1nc(C(F)(F)F)c(C(=O)N/N=C/c2cc(C(F)(F)F)cc(C(F)(F)F)c2)s1
IC50 [9]: 2.61 µg/mL (≈ 4.03 µM) | IC50 [10]: 4.45 µg/mL (≈ 6.87 µM) | IC50 [11]: 20.1 µg/mL (≈ 31 µM) | IC50 [14]: 5.47 µg/mL (≈ 8.45 µM) | IC50 [15]: 3.51 µg/mL (≈ 5.42 µM) | IC50 [21]: 5.47 µg/mL (≈ 8.45 µM)

CN(C(=O)NC(=O)c1ccc(C(F)(F)F)cc1)c1nc(C(F)(F)F)c(C(=O)N/N=C/c2ccccc2C(F)(F)F)s1
viability at 3.64 µg/mL [25]: 77.9% | Activity [26]: 0.3% | IC50 [9]: 2.21 µg/mL (≈ 3.61 µM) | IC50 [10]: 3.76 µg/mL (≈ 6.15 µM) | IC50 [11]: 12.4 µg/mL (≈ 20.3 µM) | Activity [27]: 0.4% | viability at 1.82 µg/mL [28]: 91.5% | Activity [29]: 7.8% | Activity [30]: 3.2% | IC50 [14]: 3.64 µg/mL (≈ 5.95 µM) | Activity [31]: 0.3% | IC50 [15]: 2.53 µg/mL (≈ 4.14 µM) | IC50 [21]: 6.68 µg/mL (≈ 10.9 µM) | Activity [32]: 18.6%
